An excerpt weighted towards active compounds, which were near 1.7% of everything screened.
PP5 inh – PP5 phosphatase inhibitors, primary screen, biochemical, fluorescence. AID 1987, 2009. Serine/threonine-protein phosphatase 5 (Homo sapiens), P53041. inhibition, % at 6.7 µM. purified PP5c, OMFP substrate fluorescence. 320,000 tested, 0.18% active;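 active means inhibition above the campaign's mean inhibition across all tested compounds plus 3 SD, cut at about 9.5% in these data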;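 further: 0% = DMSO only and 100% = 100 µM cantharidin control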
T cell modulator – modulators of CD8 T cell-vesicle binding, primary screen, mouse 2C CD8+ T cells, flow cytometry; 2C CD8+ T cell-vesicle binding; hits give low values; response (vesicle binding), % at 7 µM; 330,000 tested, 0.068% active; AID 2052, 2009;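 active means response, share of CD8 T cells binding vesicles, and their 90th percentile fluorescence all below set limits, cut at about 80% in these data, passing the limit was not always enough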;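 further: values below 100% mean blocked vesicle binding to the CD8+ T cells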
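Material: murine 2C transgenic CD8+ T lymphocytes / Also added: QL9-peptide-loaded Drosophila micro-vesicles bearing Ld, ICAM-1 and B7-1 / Schedule: binding step 1.5 h, 37 °C, antibody labelling 20 min, ice / Signal: flow cytometry, PE anti-B7-1 (FL2) versus Alexa647 anti-CD8 (FL8), PFA-fixed / Evaluation: percent CD8+ FL2 mean versus row control / Benchmarks: naked versus QL9-loaded vesicles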
PP1 inh – PP1-alpha phosphatase inhibitors, primary screen, counter-screen for PP5 inhibitor project, biochemical, fluorescence, OMFP substrate, single point. Serine/threonine-protein phosphatase PP1-alpha catalytic subunit (Homo sapiens), P62136. purified PP1alpha. inhibition, % at 6.7 µM. 320,000 tested, 0.9% active. AID 2235, 2010;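 active means inhibition above the mean inhibition of all tested compounds plus 3 SD, computed separately for each screening campaign, cut at about 15% in these data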
GASC-1 inh – inhibitors of GASC-1 histone demethylase, primary screen, biochemical, fluorescence, DELFIA europium; Lysine-specific demethylase 4C (Homo sapiens), Q9H3R0; GST-JMJD2C(1-420) H3K9me3 demethylation; inhibition, % at 2.35 µM; 330,000 tested, 0.069% active;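 active means more than half of a compound's replicate wells show inhibition beyond 50%, single wells judged on their own value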;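 further: signal counts dimethyl H3K9 product captured on neutravidin plate; 0% = median of DMSO wells and 100% = 0.3 times that DMSO median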
m5-HT2A agonist – mouse Htr2a agonists via beta-arrestin recruitment, primary screen, cell-based, luminescence; activation, % at 7.6 µM; AID 624169, 2012; 360,000 tested, 0.66% active; CHO-K1 mHTR2A beta-arrestin complementation; percent of 30 µM serotonin response; 5-hydroxytryptamine receptor 2A (Mus musculus), P35363;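 active means activation above a run cutoff, the mean activation of all tested compounds plus 3 SD, cut at about 14% in these data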;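 further: 0% = plate median of compound wells and 100% = 30 µM serotonin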
Target sequence (P35363 whole entry, looked up): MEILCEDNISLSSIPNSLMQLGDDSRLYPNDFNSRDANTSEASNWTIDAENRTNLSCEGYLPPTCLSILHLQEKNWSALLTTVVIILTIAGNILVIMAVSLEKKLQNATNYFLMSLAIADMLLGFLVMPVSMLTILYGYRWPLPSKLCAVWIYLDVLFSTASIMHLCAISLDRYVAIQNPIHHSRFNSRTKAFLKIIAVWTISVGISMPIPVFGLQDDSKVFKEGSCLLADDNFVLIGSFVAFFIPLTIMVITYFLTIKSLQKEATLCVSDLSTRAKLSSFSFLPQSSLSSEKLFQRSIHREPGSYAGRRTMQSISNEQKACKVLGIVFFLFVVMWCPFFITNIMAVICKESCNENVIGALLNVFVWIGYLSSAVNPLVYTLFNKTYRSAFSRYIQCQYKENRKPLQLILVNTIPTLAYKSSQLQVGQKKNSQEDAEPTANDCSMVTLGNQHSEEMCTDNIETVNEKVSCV
PP5 inh confirm – PP5 phosphatase inhibitors, confirmation, biochemical, fluorescence, human; shares compounds with PP5 inh; Purified PP5, fluorogenic phosphatase substrate; inhibition, % at 6.7 µM; 460 tested, 22% active; in the data active means inhibition above about 9.5%
PP1 inh counter – PP1 phosphatase inhibitors, counter-screen for PP5 inhibitor project, biochemical, fluorescence, triplicate; shares compounds with PP5 inh; PP1 enzyme, fluorescent phosphatase substrate; inhibition, % at 6.7 µM; 460 tested, 4% active; AID 2355, 2010; in the data active means inhibition above about 16%
* = called active by the depositor; i = inactive; · = no result given.

SMILES	PP5 inh	T cell modulator	PP1 inh	GASC-1 inh	m5-HT2A agonist	PP5 inh confirm	PP1 inh counter
CCc1ccc(S(=O)(=O)/N=C2\C=C(Nc3cccc(C(=O)O)c3)C(=O)c3ccccc32)cc1	11*	257	13	15	-5	42*	12
CC1(C(=O)Nc2ccc3c(c2)OCCO3)CC1(Cl)Cl (configuration not stated)	19*	366	-3	1	1	-5	-4
CC1(OC(=O)C2CCCC2)C(=O)C=C2C=C(c3ccsc3)N(CCCCO)C=C2C1=O (configuration not stated)	10*	364	0	-3	-1	44*	18*
Cc1ccccc1NC(=O)Nc1ccccc1C(=O)NCc1ccccc1	17*	178	0	1	3	-3	-2
O=C(/C=C/c1ccccc1Cl)OCC(=O)N1CCc2ccccc21	·	·	·	·	7	·	·
COc1cc2c(cc1OC)C(c1cccs1)N(C(=O)C(C)C)CC2 (configuration not stated)	9.9*	284	0	1	-4	-5	-5
CCCc1[nH]c2ccc(C(=O)OC)cc2c1CCC	7	555	-2	0	4	·	·
O=C(NC1(O)C(=O)c2ccccc2C1=O)c1ccccc1	15*	162	1	18	-1	39*	13
O=C(COc1cccc2ccccc12)Nc1nc2ccccc2[nH]1	10*	371	0	4	-5	5	3
COC(=O)c1c(-c2ccsc2)sc2ccc(-c3cc(OC)c(OC)c(OC)c3)cc12	·	112	·	-1	1	·	·
Cc1ccc([N+](=O)[O-])cc1-c1ccc(/C=N/NC(=O)CN2CCOCC2)o1	12*	139	-1	-13	-1	-4	-7
CCOc1ccc(S(=O)(=O)NC(C)(C)C)cc1-c1nc2c(C(C)(C)C)nn(C)c2c(=O)[nH]1	10*	342	7	-8	-1	3	4
CCn1c(CNC(=O)c2ccco2)nnc1SCC(=O)Nc1ccccc1Cl	1	235	2	-7	-5	·	·
CC1=C(C(=O)OC(C)C)C2(O)C(=O)c3ccccc3C2(O)N1 (configuration not stated)	12*	437	0	4	0	16*	0
Cc1cc(C)cc(NC(=O)C2C3C=CC(O3)C2C(=O)O)c1 (configuration not stated)	20*	278	1	-6	0	0	19*
CCCCn1c(N)c(N(CC)C(=O)c2cccc(S(=O)(=O)N3CCN(C)CC3)c2)c(=O)[nH]c1=O	-2	454	-3	0	-2	·	·
CN(C)S(=O)(=O)c1ccc(NC(=O)c2cc3ccccc3o2)cc1	10*	368	4	-3	-3	-4	-2
CCn1nnc(-c2ccccc2NS(=O)(=O)c2ccc(S(=O)(=O)N(C)C3CCCCC3)cc2)n1	12*	160	1	-6	-5	-3	-1
COC(=O)CCC(=O)OC1(C)C(=O)C2=CN(CCN3CCOCC3)C(c3ccc(OC)cc3)=CC2=C(Br)C1=O (configuration not stated)	11*	560	2	8	·	37*	10
Cc1cc(/C=C2\NC(=S)N(C)C2=O)ccc1N1CCCC1	2	366	-4	-3	-1	·	·
COc1cccc(/C=N/NC(=O)CN(CCc2ccccc2)S(=O)(=O)c2ccc(NC(C)=O)cc2)c1	6	445	2	0	-4	·	·
C=CCn1c(NC(=O)c2ccccc2Cl)c(C#N)c2nc3ccccc3nc21	11*	123	7	9	-1	28*	4
CC1=C(C(N)=O)C(c2ccc(Cl)cc2)NC(=O)N1 (configuration not stated)	1	i	-8	-3	0	·	·
COc1ccc(OC)c(C(=O)c2coc3ccc(O)c(CN(C)C)c23)c1	3	258	-1	-13	3	·	·
O=C(O)c1nnn(-c2ccc(F)cc2F)c1-c1ccccc1	-2	226	-1	10	9	·	·
SMILES	PP5 inh	T cell modulator	PP1 inh	GASC-1 inh	m5-HT2A agonist	PP5 inh confirm	PP1 inh counter
COc1ccc(C(=O)c2nccc3cc(OC)c(OC)cc23)cc1OC	13*	304	2	4	4	48*	7
c1ccc(Nc2nc(N3CCCC3)nc(N3CCOCC3)n2)cc1	1	672	-1	-5	6	·	·
CCn1c(SCC(=O)N(C)c2c(N)n(Cc3ccccc3)c(=O)[nH]c2=O)nc2ccccc21	-2	483	-6	14	-1	·	·
CC(C)Sc1nsc2nc(=O)c(/C=C3\C=Nc4ccccc43)c(N)n12	14*	184	-4	8	0	0	1
CCOC(=O)[C@]12CCC=C1N(Cc1ccc3c(c1)OCO3)C(=O)[C@H](CC(=O)NCCc1ccccc1OC)C2	·	·	·	·	1	·	·
CCCCN(CC)c1nc(N)c2c(N)nc(OCC)cc2c1C#N	12*	678	5	5	-7	25*	2
Cc1cc(OCC(=O)c2ccc(Br)cc2)ccc1N1C(=O)CCC1=O	13*	440	-2	-5	1	-6	-3
C[C@@H](O)CC(=O)O	-1	336	-1	·	-3	·	·
CCN(CC)C1=CC2=CC(=C(C#N)C#N)CCC2CC1 (configuration not stated)	-61	256	-47	8	-3	-142	-48
COc1ccccc1N1CCN(C(=O)c2ccc(COc3cccc4c3OC(C)(C)C4)cc2)CC1	12*	406	2	-13	-3	2	0
N#Cc1ccc(C(=O)Nc2nnc(-c3cccs3)o2)cc1	0	745	4	-11	-3	·	·
C#CCOCCOCCOCCNc1nc(N2CCN(C(=O)[C@H]([C@@H](C)CC)n3cc(CCC(=O)O)nn3)CC2)nc(N2CCN(C(=O)[C@H](CCCCN)n3cc(CCC(=O)O)nn3)CC2)n1	·	·	·	·	5	·	·
CC(C)(C)OC(=O)NCCCCCNC(=O)c1[nH]cnc1C(=O)N[C@@H](CCCCNC(=O)OC(C)(C)C)C(=O)OC(C)(C)C	13*	529	6	2	3	5	6
C[C@H](NC(=O)COc1ccc(Cl)cc1)C(=O)N1CCC2(CC1)NCCc1[nH]cnc12	2	291	-3	2	-5	·	·
O=C(Nc1c(F)cc(F)cc1Br)c1cc(-c2ccccc2)on1	12*	238	-3	11	-4	-3	-2
CC(=O)Nc1ccc(S(=O)(=O)N2CCN(c3nc(NC4CCCC4)c4ccccc4n3)CC2)cc1	12*	236	11	11	-3	2	0
